This is an account of results in PMC5222895 (Drugs & Aging, 2016).

Assay type in all cases: in vivo, human
Series [1] deals with subjects with type 1 diabetes mellitus. Description: Safety assessments. Put shortly: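 Monitored from dosing to follow-up 7–21 days after second dose: adverse events, injection-site local tolerability, hypoglycaemic episodes, laboratory safety, physical exam, vital signs, ECG. Hypoglycaemia confirmed if severe (ADA, third-party assistance) or plasma glucose <3.1 mmol/L. Summarised descriptively for subjects receiving at least one dose.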

A short description of series [2]: Free serum insulin aspart pharmacokinetics after single subcutaneous dosing. The conditions noted are these: single s.c. 0.2 U/kg. In short, it runs like this:
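Same crossover dosing (0.2 U/kg s.c., fasted). Blood sampled before dosing, every 2 min to 20 min, every 5 min to 80 min, every 10 min to 2 h, every 15 min to 3 h, then 3.5–12 h. Free (PEG-precipitated) serum insulin aspart measured by validated specific ELISA, LLOQ 10 pmol/L. Pre-LLOQ concentrations imputed by compartmental modelling for initial AUC portion.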

Series [3] relates to subjects with type 1 diabetes mellitus. Description: Euglycaemic glucose clamp. The conditions noted are these: single s.c. 0.2 U/kg. In short, it runs like this:
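Single 0.2 U/kg s.c. dose into the lower abdominal wall in randomised two-visit crossover (3–12 day washout), elderly (≥65 y) and younger (18–35 y) T1DM subjects, morning after overnight fast. Euglycaemic clamp, BG target 5.5 mmol/L, up to 12 h. GIR logged every minute. Partial and total AUCGIR taken from raw profiles. Least square means; age-group ratios with 95% CI.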

Setting [4] is: elderly and younger adults with T1DM, single s.c. 0.2 U/kg.
The mark [5] stands for this setting: elderly (≥65 years) T1DM, least square mean, n = 30.

As to insulin aspart, in series [1] (during the trial), the Injection-site reactions entry is “no injection-site reactions”. Also, in series [1] (setting [4]), the “Adverse events of moderate intensity” value is “eight”, the Serious adverse events entry is “no serious adverse events” and the Tolerability entry is listed as “well-tolerated”. In addition, the Confirmed hypoglycaemic episodes entry in series [1] (severe (ADA) or plasma glucose <3.1 mmol/L, during the trial) was “No confirmed hypoglycaemic episodes”. In addition, in series [2] (age group ratio, T1DM), the “AUCIAsp,0-t, ratio of elderly/younger adults [95% CI]” value is 1.32 [1.09–1.59] and the “C max, ratio of elderly/younger adults [95% CI]” value is 1.20 [0.96–1.50]. Further, in series [2] (setting [5]), the “t Early 50% Cmax” value turned out to be 28.0 min and the t max was 1.07 h. The “C max (maximum insulin aspart concentration)” value in series [2] (elderly T1DM, least square mean, n = 30) came to 0.3676 nM. The “GIRmax, ratio of elderly/younger adults [95% CI]” value in series [3] (age group ratio, T1DM) was 0.78 [0.60–1.01]. The “AUCGIR,0-t, ratio of elderly/younger adults [95% CI]” value in series [3] (age group ratio, T1DM, primary endpoint for faster aspart) is 0.85 [0.67–1.07]. The “AUCGIR,0-t (total glucose-lowering effect)” value in series [3] (elderly T1DM, clamp up to 12 h, least square mean, n = 22) is recorded as 1012.5 mg/kg.
